Test results from PMC3739880 (The FASEB Journal, 2011).

Columns and labels:
[1] = system: Y16141 cells expressing Saccharomyces Ddi1; assay: Yeast cell morphology, Y16141 with Saccharomyces Ddi1 construct; assay type: cell-based, S. cerevisiae; details: 25 μM inhibitor, 24 h
Outline: (§1)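 DDI1-knockout Y16141 carried pVTL260, either alone or encoding full-length Ddi1 orthologs, introduced by lithium acetate transformation. Grown 24 h at 30°C in selective minimal medium with or without 25 μM inhibitor. Morphology examined by phase-contrast microscopy at ×100, with images captured digitally. Fraction of cells with greatly enlarged morphology was recorded.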

[2] = system: Y16141 cells transformed with pVTL260 plasmid; assay: Yeast cell morphology, knockout yeast transformed with plasmid alone; assay type: cell-based, S. cerevisiae; details: 25 μM inhibitor
Outline: as §1

[3] = system: Y16141 cells expressing human ortholog of Ddi1; assay: Yeast cell morphology, Y16141 with human Ddi1 construct; assay type: cell-based, S. cerevisiae; details: 25 μM inhibitor; yeast transformed to express the human ortholog of Ddi1
Outline: as §1

S. cerevisiae Ddi1 = molecular target: T1, S. cerevisiae Ddi1 (Saccharomyces cerevisiae, UniProt P40087); assay: Proteinase inhibitor assay; assay type: cell-based; details: for inhibition at 25 µM: read-out: Y16141 Ddi1, Inhibition at 25 μM (%)
T1 sequence (P40087 1-428): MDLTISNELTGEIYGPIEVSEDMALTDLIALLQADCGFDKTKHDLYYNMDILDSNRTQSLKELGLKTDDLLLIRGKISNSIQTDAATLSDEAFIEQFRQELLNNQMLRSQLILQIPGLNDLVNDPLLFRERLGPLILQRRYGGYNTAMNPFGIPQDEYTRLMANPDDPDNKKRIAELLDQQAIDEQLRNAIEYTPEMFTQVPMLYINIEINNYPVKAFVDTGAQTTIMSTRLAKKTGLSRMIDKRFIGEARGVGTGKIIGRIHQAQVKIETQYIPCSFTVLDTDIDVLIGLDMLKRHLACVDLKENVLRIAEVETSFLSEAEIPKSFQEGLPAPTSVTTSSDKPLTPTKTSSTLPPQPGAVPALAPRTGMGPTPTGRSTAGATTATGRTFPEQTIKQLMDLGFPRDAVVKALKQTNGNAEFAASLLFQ
Outline: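 S. cerevisiae Ddi1 was expressed from pVTL260 in DDI1-knockout Y16141, transformed by lithium acetate. Colony precultured overnight at 30°C in selective minimal medium, then shaken 48 h at 30°C to A600 ~2 with or without inhibitor (25 μM, or a titration).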

[4] = system: wild-type S. cerevisiae BY4742; assay: Proteinase inhibitor assay; assay type: cell-based; details: Saccharomyces cerevisiae, read-out: BY4742, inhibition at 25 μM (%)
Outline: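 Wild-type BY4742 colony precultured overnight at 30°C in selective minimal medium, then shaken 48 h at 30°C to A600 ~2 with or without 25 μM inhibitor. Cells pelleted by centrifugation. Supernatant protein measured by RC DC assay with BSA standard and expressed as mg secreted per mg dry weight of pellet dried at 100°C. n=6.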

Leishmania Ddi1 = molecular target: T2, Leishmania Ddi1 (Leishmania major, UniProt I7HUG0); assay: Proteinase inhibitor assay; assay type: cell-based, L. major; details: for inhibition at 25 µM: read-out: Y16141 Leishmania, Inhibition at 25 μM (%)
T2 sequence (I7HUG0 148-390): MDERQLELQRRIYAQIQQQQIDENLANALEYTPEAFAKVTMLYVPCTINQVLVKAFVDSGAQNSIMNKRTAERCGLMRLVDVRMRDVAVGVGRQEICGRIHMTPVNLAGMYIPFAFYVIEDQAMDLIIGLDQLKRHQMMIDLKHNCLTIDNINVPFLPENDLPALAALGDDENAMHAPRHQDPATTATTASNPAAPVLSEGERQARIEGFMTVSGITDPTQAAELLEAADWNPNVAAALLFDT

L. amazonensis = details: read-out: IC50, inhibition of cellular growth and multiplication with L. amazonensis; parasites in culture; cited from earlier work
human Ddi1 = molecular target: T3, human Ddi1 (Homo sapiens, UniProt Q8WTU0); assay: Proteinase inhibitor assay; assay type: cell-based; details: for inhibition at 25 µM: read-out: Y16141 human, Inhibition at 25 μM (%)
T3 sequence (Q8WTU0 1-396): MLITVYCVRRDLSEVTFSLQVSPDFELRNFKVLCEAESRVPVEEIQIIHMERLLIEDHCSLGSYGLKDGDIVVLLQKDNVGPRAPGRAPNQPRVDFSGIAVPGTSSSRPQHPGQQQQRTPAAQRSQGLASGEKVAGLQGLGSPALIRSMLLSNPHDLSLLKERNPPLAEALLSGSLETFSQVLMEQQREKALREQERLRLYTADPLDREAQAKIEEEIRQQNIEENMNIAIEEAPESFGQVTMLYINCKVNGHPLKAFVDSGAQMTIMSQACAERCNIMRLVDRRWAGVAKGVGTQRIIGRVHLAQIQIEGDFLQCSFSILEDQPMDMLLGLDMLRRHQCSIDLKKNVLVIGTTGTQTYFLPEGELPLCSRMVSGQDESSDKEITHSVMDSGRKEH
Outline: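 Yeast DDI1-knockout Y16141 (BY4742 derivative) carrying the human Ddi1 ortholog in pVTL260, grown in selective minimal medium. Cultures shaken 48 h at 30°C to A600 ~2 with or without inhibitor (25 μM, or titrated). Supernatant protein measured against a BSA standard and expressed per mg dried-pellet weight. IC50 from a 4-parameter logistic fit. Means ± se, n=6.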

L. major = details: read-out: IC50, growth inhibition in L. major; parasites in culture; cited from earlier work
[5] = system: Y16141 cells expressing L. major Ddi1 ortholog; assay: Yeast cell morphology, Y16141 with Leishmania Ddi1 construct; assay type: cell-based, S. cerevisiae; details: 25 μM inhibitor, 24 h
Outline: as §1

L. infantum = details: cited from earlier work
Leishmania donovani = details: cited from earlier work

Row | SMILES | cells with greatly enlarged morphologies (% of cells) [1] | effect on cell morphology [2] | effect on cell morphology [3] | IC50 (S. cerevisiae Ddi1) [µM] | inhibition at 25 µM (S. cerevisiae Ddi1) [%] | inhibition at 25 µM [4] [%] | IC50 (Leishmania Ddi1) [µM] | inhibition at 25 µM (Leishmania Ddi1) [%] | IC50 (L. amazonensis) [µM] | inhibition at 25 µM (human Ddi1) [%] | IC50 (L. major) [µM] | cells with greatly enlarged morphologies (% of cells) [5] | Hill slope factor (Leishmania Ddi1; Y16141 expressing the L. major Ddi1 ortholog, Eq. 1 fit) | sensitivity of L. infantum (L. infantum) | IC50 (human Ddi1) [µM] | sensitivity of Leishmania donovani (Leishmania donovani)
1 | CC(C)CN(C[C@@H](O)[C@H](Cc1ccccc1)NC(=O)O[C@H]1CCOC1)S(=O)(=O)c1ccc(N)cc1 [Amprenavir] | ~75 % of cells | no effects | no effects | 2.8 ± 0.2 | 95 | 91 | 5.7 ± 0.7 | 100 | 62 | 9 | – | – | – | – | – | –
2 | CC(C)(C)NC(=O)[C@@H]1CN(Cc2cccnc2)CCN1C[C@@H](O)C[C@@H](Cc1ccccc1)C(=O)N[C@H]1c2ccccc2C[C@H]1O [Indinavir] | – | – | – | – | 24 | 36 | 3 ± 0.2 | 100 | – | 38 | 8 | – | – | – | – | –
3 | Cc1cccc(C)c1OCC(=O)N[C@@H](Cc1ccccc1)[C@@H](O)C[C@H](Cc1ccccc1)NC(=O)[C@H](C(C)C)N1CCCNC1=O [Lopinavir] | – | – | – | – | 6 | 6 | 56 ± 4 | 38 | 16 | 0 | – | – | – | – | – | –
4 | Cc1c(O)cccc1C(=O)N[C@@H](CSc1ccccc1)[C@H](O)CN1C[C@H]2CCCC[C@H]2C[C@H]1C(=O)NC(C)(C)C [Nelfinavir] | – | no effects | no effects | – | 40 | 50 | 0.44 ± 0.03 | 100 | 15 | 97 | – | ~95 % of cells | 0.72 ± 0.04 | tens of micromolar range | 3.4 ± 0.4 | tens of micromolar range
5 | CC(C)c1nc(CN(C)C(=O)N[C@H](C(=O)N[C@@H](Cc2ccccc2)C[C@H](O)[C@H](Cc2ccccc2)NC(=O)OCc2cncs2)C(C)C)cs1 [Ritonavir] | – | – | – | – | 0 | 1 | – | 22 | – | 3 | – | – | – | – | – | –
6 | CC(C)(C)NC(=O)[C@@H]1C[C@@H]2CCCC[C@@H]2CN1C[C@@H](O)[C@H](Cc1ccccc1)NC(=O)[C@H](CC(N)=O)NC(=O)c1ccc2ccccc2n1 [Saquinavir] | – | – | – | – | 24 | 31 | 2.8 ± 0.3 | 100 | – | 18 | 7 | – | – | – | – | –
7 | CCC[C@@]1(CCc2ccccc2)CC(O)=C([C@H](CC)c2cccc(NS(=O)(=O)c3ccc(C(F)(F)F)cn3)c2)C(=O)O1 [Tipranavir] | – | – | – | – | 86 | 58 | 2.9 ± 0.2 | 97 | – | 90 | – | – | – | – | 1.5 ± 0.2 | –
